Reference: publication PMC7881365 (Xenobiotica; the fate of foreign compounds in biological …, 2020)

Key:
CYP1A1 = molecular target: T1, CYP1A1 (Homo sapiens, UniProt P04798); format: in vitro ADME; details: peak intensities
T1 sequence (P04798 1-512): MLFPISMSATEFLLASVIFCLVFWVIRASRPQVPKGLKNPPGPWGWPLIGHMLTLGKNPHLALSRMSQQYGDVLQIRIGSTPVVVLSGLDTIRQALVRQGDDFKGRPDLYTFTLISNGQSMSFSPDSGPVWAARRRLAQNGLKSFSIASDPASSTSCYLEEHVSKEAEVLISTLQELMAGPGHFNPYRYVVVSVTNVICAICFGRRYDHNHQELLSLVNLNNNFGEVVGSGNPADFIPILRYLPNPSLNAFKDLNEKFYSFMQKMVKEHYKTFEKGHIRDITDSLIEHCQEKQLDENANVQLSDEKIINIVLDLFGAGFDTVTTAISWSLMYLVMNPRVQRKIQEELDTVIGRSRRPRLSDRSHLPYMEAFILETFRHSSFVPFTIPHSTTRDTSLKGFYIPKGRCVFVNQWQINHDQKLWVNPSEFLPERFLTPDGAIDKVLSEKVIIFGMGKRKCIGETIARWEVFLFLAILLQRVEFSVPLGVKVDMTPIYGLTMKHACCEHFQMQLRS
Summary of the method: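 Reconstituted system: purified E. coli-expressed CYP1A1 (50 pmol), NADPH-P450 reductase (100 pmol), DLPC (50 µg), no b5. Incubated with 60 µM methoxyflavone test compound at 37 °C for 20 min after 1 min preincubation, started with NADPH-generating system (0.5 mM NADP+, 5 mM glucose 6-phosphate, 0.5 unit/mL dehydrogenase). Quenched with ice-cold CH3CN and centrifuged. LC-MS/MS positive ESI; product as peak intensity, two or three determinations.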

CYP1A2 = molecular target: T2, CYP1A2 (Homo sapiens, UniProt P05177); format: in vitro ADME; details: peak intensities
T2 sequence (P05177 1-516): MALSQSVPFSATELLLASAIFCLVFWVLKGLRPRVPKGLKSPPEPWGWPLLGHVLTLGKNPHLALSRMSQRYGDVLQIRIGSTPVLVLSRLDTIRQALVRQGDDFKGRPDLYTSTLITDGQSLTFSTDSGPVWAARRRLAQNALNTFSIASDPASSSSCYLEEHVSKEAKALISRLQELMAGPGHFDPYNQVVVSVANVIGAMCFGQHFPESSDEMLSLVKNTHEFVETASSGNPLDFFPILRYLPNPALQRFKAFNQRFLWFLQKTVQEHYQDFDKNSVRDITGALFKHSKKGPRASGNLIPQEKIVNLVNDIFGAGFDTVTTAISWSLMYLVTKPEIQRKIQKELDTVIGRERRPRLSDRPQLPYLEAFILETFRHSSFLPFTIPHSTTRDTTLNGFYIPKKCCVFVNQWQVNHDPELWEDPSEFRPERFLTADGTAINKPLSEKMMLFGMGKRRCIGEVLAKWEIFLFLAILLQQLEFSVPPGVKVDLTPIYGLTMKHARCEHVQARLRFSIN

CYP1B1.1 = molecular target: T3, CYP1B1.1 (Homo sapiens, UniProt Q16678); format: in vitro ADME; details: peak intensities
T3 sequence (Q16678 1-543): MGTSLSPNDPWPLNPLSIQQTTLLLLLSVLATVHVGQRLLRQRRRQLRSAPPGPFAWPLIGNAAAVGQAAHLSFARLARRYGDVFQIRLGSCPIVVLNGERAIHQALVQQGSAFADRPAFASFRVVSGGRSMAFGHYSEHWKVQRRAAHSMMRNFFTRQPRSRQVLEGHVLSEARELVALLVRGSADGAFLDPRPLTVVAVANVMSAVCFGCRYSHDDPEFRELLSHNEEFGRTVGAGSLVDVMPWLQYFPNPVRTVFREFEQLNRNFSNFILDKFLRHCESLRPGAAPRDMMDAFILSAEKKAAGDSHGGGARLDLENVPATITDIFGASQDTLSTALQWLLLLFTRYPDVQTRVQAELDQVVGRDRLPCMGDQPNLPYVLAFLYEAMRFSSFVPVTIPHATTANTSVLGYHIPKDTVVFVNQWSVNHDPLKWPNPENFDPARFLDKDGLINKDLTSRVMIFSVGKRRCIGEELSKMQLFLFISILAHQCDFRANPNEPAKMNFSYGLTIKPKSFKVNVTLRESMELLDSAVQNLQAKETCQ

CYP1B1.3 = molecular target: T4, CYP1B1.3 (Homo sapiens, UniProt Q16678); format: in vitro ADME; details: peak intensities
T4 sequence (Q16678 1-543): T3 sequence (Q16678 1-543)

CYP2B6 = molecular target: T5, CYP2B6 (Homo sapiens, UniProt P20813); format: in vitro ADME; details: peak intensities
T5 sequence (P20813 1-491): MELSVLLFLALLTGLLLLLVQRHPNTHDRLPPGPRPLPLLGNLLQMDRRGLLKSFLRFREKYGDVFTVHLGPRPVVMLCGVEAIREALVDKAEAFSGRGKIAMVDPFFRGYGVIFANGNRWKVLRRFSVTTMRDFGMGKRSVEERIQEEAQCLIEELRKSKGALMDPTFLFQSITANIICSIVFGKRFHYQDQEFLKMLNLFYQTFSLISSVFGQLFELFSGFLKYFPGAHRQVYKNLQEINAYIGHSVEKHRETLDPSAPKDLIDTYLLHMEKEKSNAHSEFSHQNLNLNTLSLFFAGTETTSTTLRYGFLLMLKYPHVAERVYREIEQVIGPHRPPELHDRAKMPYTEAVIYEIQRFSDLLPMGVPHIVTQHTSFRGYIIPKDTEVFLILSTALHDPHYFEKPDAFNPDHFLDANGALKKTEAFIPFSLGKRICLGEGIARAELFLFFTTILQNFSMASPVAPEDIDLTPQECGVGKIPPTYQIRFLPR
Summary of the method: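 E. coli membranes co-expressing CYP2B6 and NADPH-P450 reductase (50 pmol P450) incubated with 60 µM methoxyflavone test compound at 37 °C for 20 min. Reaction started after 1 min preincubation with NADPH-generating system (0.5 mM NADP+, 5 mM glucose 6-phosphate, 0.5 unit/mL glucose 6-phosphate dehydrogenase). Stopped with ice-cold CH3CN, then centrifuged. Supernatant analysed by LC-MS/MS (positive ESI); products reported as peak intensities, from two or three determinations.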

Hela and SH-SY5Y cells = details: ref Fatokun et al. (2013; 2014); cited from earlier work

Compound | formation of 2′Me255a (m/z 255 product) (CYP1A1) | formation of 2′Me255a (m/z 255 product) (CYP1A2) | formation of 2′Me239a (possibly 2′OHF) (CYP1B1.1) | formation of 2′Me255a (m/z 255 product) (CYP1B1.1) | formation of 2′Me239a (possibly 2′OHF) (CYP1B1.3) | formation of 2′Me255a (m/z 255 product) (CYP1B1.3) | formation of 2′Me239a (possibly 2′OHF) (CYP2B6) | formation of 2′Me255a (m/z 255 product) (CYP2B6) | prevention of decreases in cell viability caused by N-methyl-N′-nitro-N-nitrosoguanine (Hela and SH-SY5Y cells)
COc1ccccc1-c1cc(=O)c2ccccc2o1 [2′MeF, 2′-methoxyflavone] | very low levels | very low levels | highly active | very low levels | highly active | very low levels | highly active | very low levels | –
COc1ccc(-c2cc(=O)c3ccccc3o2)cc1OC [3′,4′-dimethoxyflavone, reference compound] | – | – | – | – | – | – | – | – | effectively prevent decreases in cell viability
COc1ccc(-c2cc(=O)c3ccccc3o2)cc1 [4′MeF, 4′-methoxyflavone] | – | – | – | – | – | – | – | – | effectively prevent decreases in cell viability
